Results from ChEMBL document CHEMBL1124374, “Enkephalinase inhibitors. 1. 2,4-Dibenzylglutaric acid derivatives” (J Med Chem, 1989).

Key:
Type in all cases: functional
[1] = system: Mus musculus; experiment: Tail-flick latency observed in CF-1 mice after the administration (3 mg/kg) followed by icv administration of DAEM ([D-Ala2,Met5]enkephalin)
Method in brief: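 Male CF-1 mice (20–22 g) given test agent or vehicle sc, then immediately DAEM (1 μg) or vehicle icv. Tail-flick latency read 30 min later, cutoff 10 s; n = 10 per group.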

[2] = system: Mus musculus; experiment: Stretching activity in male CF-1 mice, after the intra peritoneal administration of acetic acid and subcutaneous administration of compound; settings: sc
Method in brief: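 Male CF-1 mice (18–22 g), twelve per dose of agent or vehicle, dosed sc 15 min before ip 3% aqueous acetic acid at 10 mL/kg. Five minutes after irritant, stretching episodes counted over 10 min. ED50 derived from these counts.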

[3] = system: Mus musculus; experiment: Doubling of hotplate jump-latency activity in mouse after intra cerebro ventricular administration of the compound
Method in brief: (§1)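 Male CF1 mice (18–23 g) dosed icv or sc; 15 min later placed singly on a copper hot plate held at 55 °C. Latency to jump recorded, cutoff 240 s. MED = minimum effective dose. ED200 = dose doubling jump latency.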

[4] = system: Mus musculus; experiment: Doubling of hotplate jump-latency activity in mouse after subcutaneous administration of the compound
Method in brief: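 Male CF1 mice (18–23 g) dosed sc; 15 min later placed singly on copper hot plate held at 55 °C. Latency to jump off recorded, cutoff 240 s. ED200 is the dose doubling jump latency.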

[5] = system: Mus musculus; experiment: Hot-plate jump-latency activity in mouse 15 minutes after subcutaneous administration; settings: sc, 0.25 h, read-out: MED; method in brief: as §1

`O=C(O)CNC(=O)C(CS)Cc1ccccc1` (stereo not given) [THIORPHAN] was tested, and the Reaction time [1] was 7.5 s, the ED50 [2] was 38 mg/kg and the ED200 [3] was 75 µg. For the same molecule, the ED200 [4] was over 100 mg/kg and the minimal effective dose [5] was 100 mg/kg.
